From ChEMBL document CHEMBL1148764, “CYP2C9 structure-metabolism relationships: optimizing the metabolic stability of COX-2 inhibitors” (J Med Chem, 2007) come the findings set out here.

The target in one series is CYP2C9 (Homo sapiens, UniProt P11712). The series is described as follows: Metabolic stability in presence of human recombinant CYP2C9 at 1 uM after 30 mins. Format: ADME. In outline:
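Recombinant human CYP2C9 (Bactosomes), 5 pmol per reaction, in […] buffer pH 7.4 with 1 mM NADPH. Compound 1 µM, added in acetonitrile (2.5% final). 10 min preincubation at 37 °C, reaction started with NADPH, sampled at 0 and 30 min, stopped with ice-cold acetonitrile. Parent remaining quantified by LC/MS/MS as % metabolized. Run in duplicate.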

The target of series [1] is T1, Prostaglandin G/H synthase 2 (Homo sapiens) (UniProt P35354).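 Also: recombinant enzyme assay, activity read out as PGE2 generation.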
T1 sequence (whole entry): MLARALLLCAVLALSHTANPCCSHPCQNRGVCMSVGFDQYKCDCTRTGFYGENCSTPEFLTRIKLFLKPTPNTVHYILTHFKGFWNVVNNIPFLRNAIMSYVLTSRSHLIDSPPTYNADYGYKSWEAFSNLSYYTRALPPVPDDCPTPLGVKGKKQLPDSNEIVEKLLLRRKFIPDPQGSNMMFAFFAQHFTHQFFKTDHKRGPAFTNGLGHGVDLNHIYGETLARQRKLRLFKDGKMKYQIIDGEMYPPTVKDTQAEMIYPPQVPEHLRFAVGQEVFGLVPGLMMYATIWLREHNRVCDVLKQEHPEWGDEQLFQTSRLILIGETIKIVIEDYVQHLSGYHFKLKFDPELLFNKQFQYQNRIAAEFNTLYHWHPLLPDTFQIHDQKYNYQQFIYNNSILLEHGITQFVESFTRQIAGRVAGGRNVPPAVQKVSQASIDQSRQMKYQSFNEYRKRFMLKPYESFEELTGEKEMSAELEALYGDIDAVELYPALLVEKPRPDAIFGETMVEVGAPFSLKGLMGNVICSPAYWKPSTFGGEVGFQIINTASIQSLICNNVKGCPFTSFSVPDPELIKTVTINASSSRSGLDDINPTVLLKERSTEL
As to conditions: at 100 µM.

Series [2] deals with Prostaglandin G/H synthase 1 (Homo sapiens) (UniProt P23219). As to conditions: at 100 µM.
Prostaglandin G/H synthase 1 (Homo sapiens), sequence (P23219 whole entry): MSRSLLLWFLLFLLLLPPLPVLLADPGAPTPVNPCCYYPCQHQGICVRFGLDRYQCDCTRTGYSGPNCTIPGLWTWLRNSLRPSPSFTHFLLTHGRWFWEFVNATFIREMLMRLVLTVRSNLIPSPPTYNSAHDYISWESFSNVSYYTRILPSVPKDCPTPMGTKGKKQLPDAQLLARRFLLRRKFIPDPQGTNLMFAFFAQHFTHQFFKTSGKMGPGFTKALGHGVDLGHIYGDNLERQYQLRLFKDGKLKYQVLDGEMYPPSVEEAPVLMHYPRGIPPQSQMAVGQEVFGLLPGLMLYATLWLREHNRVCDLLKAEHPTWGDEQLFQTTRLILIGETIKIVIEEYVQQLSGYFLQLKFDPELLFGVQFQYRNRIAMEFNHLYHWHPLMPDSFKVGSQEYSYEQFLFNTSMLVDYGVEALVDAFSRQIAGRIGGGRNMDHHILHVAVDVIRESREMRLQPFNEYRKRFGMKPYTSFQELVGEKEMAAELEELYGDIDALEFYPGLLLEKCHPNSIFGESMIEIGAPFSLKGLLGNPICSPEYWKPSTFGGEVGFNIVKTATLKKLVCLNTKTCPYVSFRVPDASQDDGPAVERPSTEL

CYP2C9, sequence (P11712 whole entry): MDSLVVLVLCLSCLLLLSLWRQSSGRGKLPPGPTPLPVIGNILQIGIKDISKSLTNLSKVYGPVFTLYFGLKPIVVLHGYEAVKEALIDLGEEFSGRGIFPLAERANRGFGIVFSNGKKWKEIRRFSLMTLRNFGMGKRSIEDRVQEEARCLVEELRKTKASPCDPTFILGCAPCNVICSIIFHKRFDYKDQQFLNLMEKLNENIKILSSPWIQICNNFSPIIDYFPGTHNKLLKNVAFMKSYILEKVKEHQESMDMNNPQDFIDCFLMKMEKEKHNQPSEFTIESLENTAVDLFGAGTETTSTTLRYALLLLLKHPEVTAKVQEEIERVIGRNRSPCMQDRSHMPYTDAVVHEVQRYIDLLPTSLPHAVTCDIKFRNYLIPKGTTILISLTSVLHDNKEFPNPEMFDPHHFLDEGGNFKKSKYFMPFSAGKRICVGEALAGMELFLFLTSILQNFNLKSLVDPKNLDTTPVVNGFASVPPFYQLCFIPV

In the case of `CCOC(=O)c1ccc(-n2nc(C(F)(F)F)cc2-c2ccc(C)cc2)cc1`, the metabolized at 0.5 h, 1 µM on CYP2C9 is 88%. The inhibition worked out at 87% in series [1] and 55% in series [2].

For the molecule `CSc1ccc(-n2nc(C(F)(F)F)cc2-c2ccc(C)cc2)cc1`, at CYP2C9, the metabolized at 0.5 h, 1 µM worked out at 87%. For the same molecule, the inhibition in series [1] amounted to 99%; in series [2], 95%.

Regarding `Cc1ccc(-c2cc(C(F)(F)F)nn2-c2ccc(C)cc2)cc1`, the metabolized at 0.5 h, 1 µM on CYP2C9 came out at 30%.

`Cc1ccc(-c2cc(C(F)(F)F)nn2-c2ccc(S(C)(=O)=O)cc2)cc1`: on CYP2C9, the metabolized at 0.5 h, 1 µM came out at 81%. The inhibition is 92% in series [1] and 99% in series [2].

For the molecule `NS(=O)(=O)c1ccc(-n2nc(C(F)(F)F)cc2-c2ccc(C(F)(F)F)cc2)cc1`, at CYP2C9, the metabolized at 0.5 h, 1 µM came to 0%.

For the molecule `O=C(O)Cc1ccc(-n2nc(C(F)(F)F)cc2-c2ccc(C(F)(F)F)cc2)cc1`, the metabolized at 0.5 h, 1 µM on CYP2C9 was 4%. The inhibition stood at 93% in series [1] and 96% in series [2].

For the molecule `Cc1ccc(-c2cc(C(F)(F)F)nn2-c2ccc(S(N)(=O)=O)cc2)cc1` [CELECOXIB], the metabolized at 0.5 h, 1 µM at CYP2C9 came to 94%.

For `Cc1ccc(-c2cc(C(F)(F)F)nn2-c2ccc(C(=O)O)cc2)cc1`, the metabolized at 0.5 h, 1 µM at CYP2C9 came out at 29%. In addition, the inhibition worked out at 26% in series [1] and 67% in series [2].

Take `Cc1ccc(-c2cc(-c3ccccc3)nn2-c2ccc(S(N)(=O)=O)cc2)cc1`: at CYP2C9, the metabolized at 0.5 h, 1 µM was 49%. Moreover, the inhibition in series [1] came out at 92%; in series [2] it was 100%.

Turning to `CCOC(=O)c1ccc(-n2nc(C(F)(F)F)cc2-c2ccc(C(F)(F)F)cc2)cc1`, the metabolized at 0.5 h, 1 µM at CYP2C9 is 2%. Besides, the inhibition in series [1] was determined as 96%; in series [2], 55%.

On to `O=C(O)c1ccc(-n2nc(C(F)(F)F)cc2-c2ccc(C(F)(F)F)cc2)cc1`, for which, on CYP2C9, the metabolized at 0.5 h, 1 µM came to 29%. For the same molecule, the inhibition in series [1] was found to be 6%; in series [2], 28%.

Turning to `Cc1ccc(-c2cc(C(=O)O)nn2-c2ccc(S(N)(=O)=O)cc2)cc1`, on CYP2C9, the metabolized at 0.5 h, 1 µM was found to be 61%. Further, the inhibition in series [1] amounted to 43%; in series [2], 66%.

Take `Cc1ccc(-c2cc(C(F)(F)F)nn2-c2ccc(CC(=O)O)cc2)cc1`: the metabolized at 0.5 h, 1 µM at CYP2C9 is 10%. For the same molecule, the inhibition in series [1] worked out at 95%; in series [2], 88%.

For the molecule `Cc1ccc(-c2cc(C(F)(F)F)nn2-c2ccc([S+](C)[O-])cc2)cc1` (stereo unspecified), at CYP2C9, the metabolized at 0.5 h, 1 µM is 48%. Moreover, the inhibition in series [1] came out at 99%; in series [2], 82%.
